Test results: ChEMBL document CHEMBL1145787, “Synthesis and structure-activity relationship of N-substituted 4-arylsulfonylpiperidine-4-hydroxamic acids as novel, orally active matrix metalloproteinase inhibitors for the treatment of osteoarthritis” (J Med Chem, 2003)

Assays:
[1] = Apparent elimination half life of compound was determined in rat at 25 mg/kg orally; format: ADME, organism-based; design: dose 25 mg/kg, route oral; conditions: in vivo, po
Method in brief: (§1)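 Single-dose PK in Sprague–Dawley rats, New Zealand rabbits, Beagle dogs and cynomolgus monkeys. Dosing was 25 mg/kg oral or 5 mg/kg iv. Plasma concentration–time profiles gave the apparent elimination half-life (T1/2) and the area under the concentration–time curve (AUC). Parameters are reported as means.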

[2] = target: Matrix metalloproteinase-14 (Homo sapiens, UniProt P50281); assay: Inhibition of Matrix metalloprotease-14
Method in brief: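 Inhibitor concentrations run in triplicate; IC50 from a four-parameter logistic fit within a single experiment, reported as the mean of triplicate values.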

[3] = Time of peak concentration of compound was determined in dog at 25 mg/kg orally; format: ADME, organism-based, Canis lupus familiaris; design: dose 25 mg/kg, route oral; conditions: in vivo, po
Method in brief: (§2)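 Single oral dose of 25 mg/kg in Sprague–Dawley rats, New Zealand rabbits, Beagle dogs and Cynomolgus monkeys. Mean plasma pharmacokinetics; Cmax is the maximum plasma concentration and Tmax is the time of peak concentration.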

[4] = Oral bioavailability of compound was determined in rabbit at 25 mg/kg orally; format: ADME, organism-based, Oryctolagus cuniculus; conditions: in vivo, read-out: Bioavailabiility
[5] = Total clearance of compound was determined in rabbit at 5 mg/kg intravenously admn.; format: ADME, organism-based, Oryctolagus cuniculus; design: dose 5 mg/kg, route intravenous; conditions: in vivo, iv, read-out: CLT
Method in brief: (§3)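 Single iv dose of 5 mg/kg in Sprague–Dawley rats, New Zealand rabbits, Beagle dogs and Cynomolgus monkeys. Mean plasma pharmacokinetics: C0 is the concentration at T=0, Vdss the volume of distribution at steady state, and CLT the total clearance.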

[6] = Peak concentration of compound at Time = 0 was determined in rabbit at 5 mg/kg intravenously admn.; format: ADME, organism-based, Oryctolagus cuniculus; design: dose 5 mg/kg, route intravenous; conditions: in vivo, iv; method in brief: as §3
Neutrophil collagenase = Neutrophil collagenase (Homo sapiens, UniProt P22894); assay: Inhibition of Matrix metalloprotease-8
Neutrophil collagenase, sequence (P22894 whole entry): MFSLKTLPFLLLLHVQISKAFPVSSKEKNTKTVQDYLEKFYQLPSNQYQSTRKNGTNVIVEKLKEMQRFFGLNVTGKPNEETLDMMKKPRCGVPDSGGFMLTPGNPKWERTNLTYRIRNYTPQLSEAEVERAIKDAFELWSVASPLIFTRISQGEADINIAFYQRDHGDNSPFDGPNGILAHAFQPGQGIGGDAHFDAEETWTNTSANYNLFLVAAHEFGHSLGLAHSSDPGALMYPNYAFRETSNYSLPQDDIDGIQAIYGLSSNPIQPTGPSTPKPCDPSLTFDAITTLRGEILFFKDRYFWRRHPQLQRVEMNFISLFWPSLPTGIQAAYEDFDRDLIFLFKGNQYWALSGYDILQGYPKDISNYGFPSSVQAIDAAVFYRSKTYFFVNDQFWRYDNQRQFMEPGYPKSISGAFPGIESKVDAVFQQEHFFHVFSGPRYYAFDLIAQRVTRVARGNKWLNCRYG
Method in brief: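 Each inhibitor concentration was tested in triplicate. IC50 came from a four-parameter logistic fit of data within a single experiment and is reported as the mean of the triplicate values.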

[7] = Total clearance of compound was determined in rat at 5 mg/kg intravenously admn.; format: ADME, organism-based; design: dose 5 mg/kg, route intravenous; conditions: in vivo, iv, read-out: CLT; method in brief: as §3
[8] = Area under concentration-time curve of compound was determined in monkey at 5 mg/kg intravenously admn.; format: ADME, organism-based; design: dose 5 mg/kg, route intravenous; conditions: simiiformes, in vivo, iv, read-out: AUC 0; method in brief: as §1
Oryctolagus cuniculus = assay: Effect of compound on cartilage in surgically induced osteoarthritis (OA) model in rabbit at 15 mg/kg, value are relative to activity of RS-130830 (7.9+/-1.5) at 25 mg/kg; format: ADME, organism-based, Cartilage tissue; conditions: in vivo
Method in brief: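 Rabbits had anterior cruciate ligament transection plus meniscectomy in one knee, with sham surgery on the contralateral knee. From day 10 after surgery, groups of 12 were dosed once daily by oral gavage with vehicle, test compound or the RS-130830 reference for 4 weeks. Knee joints were then collected and scored for gross pathological changes by blinded investigators.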

[9] = Maximum plasma concentration of compound was determined in dog at 25 mg/kg orally; format: ADME, organism-based, Canis lupus familiaris; design: dose 25 mg/kg, route oral; conditions: po; method in brief: as §2
[10] = Apparent elimination half life of compound was determined in monkey at 25 mg/kg orally; format: ADME, organism-based; design: dose 25 mg/kg, route oral; conditions: simiiformes, in vivo, po; method in brief: as §1
[11] = Oral bioavailability of compound was determined in dog at 25 mg/kg orally; format: ADME, organism-based, Canis lupus familiaris; conditions: in vivo, read-out: Bioavailabiility
[12] = Apparent elimination half life of compound was determined in dogt at 5 mg/kg intravenously admn.; format: ADME, organism-based, Canis lupus familiaris; design: dose 5 mg/kg, route intravenous; conditions: dog, in vivo, iv; method in brief: as §1
[13] = Maximum plasma concentration of compound was determined in rat at 25 mg/kg orally; format: ADME, organism-based; design: dose 25 mg/kg, route oral; conditions: po; method in brief: as §2
[14] = Apparent elimination half life of compound was determined in dog at 25 mg/kg orally; format: ADME, organism-based, Canis lupus familiaris; design: dose 25 mg/kg, route oral; conditions: in vivo, po; method in brief: as §1
[15] = Peak concentration of compound at Time = 0 was determined in rat at 5 mg/kg intravenously admn.; format: ADME, organism-based; design: dose 5 mg/kg, route intravenous; conditions: in vivo, iv; method in brief: as §3
[16] = Volume of distribution at steady state of compound was determined in rat at 5 mg/kg intravenously admn.; format: ADME, organism-based; design: dose 5 mg/kg, route intravenous; conditions: in vivo, iv, read-out: Vdss; method in brief: as §3
[17] = Volume of distribution at steady state of compound was determined in rabbit at 5 mg/kg intravenously admn.; format: ADME, organism-based, Oryctolagus cuniculus; design: dose 5 mg/kg, route intravenous; conditions: in vivo, iv, read-out: Vdss; method in brief: as §3
[18] = Oral bioavailability of compound was determined in monkey at 25 mg/kg orally; format: ADME, organism-based; conditions: simiiformes, in vivo, read-out: Bioavailabiility
[19] = Apparent elimination half life of compound was determined in rabbit at 5 mg/kg intravenously admn.; format: ADME, organism-based, Oryctolagus cuniculus; design: dose 5 mg/kg, route intravenous; conditions: in vivo, iv; method in brief: as §1
[20] = Area under concentration-time curve of compound was determined in rat at 5 mg/kg intravenously admn.; format: ADME, organism-based; design: dose 5 mg/kg, route intravenous; conditions: in vivo, iv, read-out: AUC 0; method in brief: as §1
[21] = Area under concentration-time curve of compound was determined in monkey at 25 mg/kg orally; format: ADME, organism-based; design: dose 25 mg/kg, route oral; conditions: simiiformes, in vivo, po; method in brief: as §1
[22] = Peak concentration of compound at Time = 0 was determined in dog at 5 mg/kg intravenously admn.; format: ADME, organism-based, Canis lupus familiaris; design: dose 5 mg/kg, route intravenous; conditions: in vivo, iv; method in brief: as §3
[23] = Area under concentration-time curve of compound was determined in rat at 25 mg/kg orally; format: ADME, organism-based; design: dose 25 mg/kg, route oral; conditions: in vivo, po; method in brief: as §1
[24] = Time of peak concentration of compound was determined in monkey at 25 mg/kg orally; format: ADME, organism-based; design: dose 25 mg/kg, route oral; conditions: simiiformes, in vivo, po; method in brief: as §2

Compound: O=C(NO)C1(S(=O)(=O)c2ccc(Oc3ccc(Cl)cc3)cc2)CCN(Cc2ccccc2)CC1
- half-life [1]: 10.7 h
- IC50 [2]: 7 nM
- Tmax [3]: 3.5 h
- bioavailability [4]: 11%
- clearance [5]: 0.1 mL/min/kg
- C0 [6]: 126 µg/mL
- IC50 (Neutrophil collagenase): 1 nM
- clearance [7]: 0.3 mL/min/kg
- AUC [8]: 1510 µg·h/mL
- Average gross pathology scores+/- SE (Oryctolagus cuniculus): 9.7
- Cmax [9]: 96.3 µg/mL
- half-life [10]: 20 h
- bioavailability [11]: 47%
- half-life [12]: 13.5 h
- Cmax [13]: 75.2 µg/mL
- half-life [14]: 17.6 h
- C0 [15]: 329 µg/mL
- Vd [16]: 0.1 L/kg
- Vd [17]: 0.1 L/kg
- bioavailability [18]: 37%
- half-life [19]: 11.8 h
- AUC [20]: 327 µg·h/mL
- AUC [21]: 1410 µg·h/mL
- C0 [22]: 82 µg/mL
- AUC [23]: 899 µg·h/mL
- Tmax [24]: 5.7 h
